Measured values taken from ChEMBL document CHEMBL1145930, “Synthesis and evaluation of nitroheterocyclic carbamate prodrugs for use with nitroreductase-mediated gene-directed enzyme prodrug therapy” (J Med Chem, 2003).
Values after ≈ are worked out from the molar mass of the structure shown.

Legend:
[1] = Solubility in alpha-MEM culture medium; assay type: physicochemical
In short: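 Solubility measured in α-MEM culture medium with 5% fetal calf serum, by HPLC analysis of the supernatant of a saturated solution.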

EMT6 [2] = test: Inhibitory activity against EMT6 murine cell line; assay type: functional, cell-based; details: Mus musculus
In short: (§1)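 Aerobic growth inhibition of log-phase cells (parental NTR-negative lines). Cultures seeded 24 h before an 18 h drug exposure; cell density read 4–5 days later by sulforhodamine B staining. IC50 is the concentration giving 50% growth inhibition versus same-plate controls. Mean ± SEM of up to five independent experiments.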

Mus musculus = test: In vivo maximum tolerance dose in C3H mice by ip administration; assay type: functional
In short: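 Male C3H mice (ca. 25 g), groups of six, given single ip doses in 10^(1/8)-fold increments. Vehicle DMSO at 1 μL/g for most compounds; CB1954 given in 10% DMA/40% PEG400/50% water at 10 μL/g. Animals observed daily for 60 days; any losing >15% body weight or becoming moribund were terminated.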

SK-OV-3 [3] = test: Inhibitory activity was determined against SKOV3 cell line in human; assay type: functional, cell-based; in short: as §1
V79 [4] = test: Inhibitory activity was determined against V79 cell line in chinese hamster; assay type: functional, cell-based; details: Cricetulus griseus; in short: as §1
WiDr [5] = test: Inhibitory activity was determined against WiDr cell line in human; assay type: functional, cell-based; in short: as §1
SK-OV-3 [6] = test: Ratio between SKOV3 and SKOV3-NTR neo was determined; assay type: functional, Homo sapiens
In short: (§2)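 Parental and stably NTR-transfected cells were tested in parallel by aerobic SRB growth inhibition (18 h exposure, readout 4–5 days later). The ratio is IC50(NTR-ve)/IC50(NTR+ve), calculated within each experiment. Selection drug was kept during passage but omitted during experiments: puromycin 15 µM for V79, 5 µM for EMT6; G418 300 µg/mL for SKOV3/WiDr.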

V79 [7] = test: Ratio between V79 and V79-NTRpuro was determined; assay type: functional, Cricetulus griseus; in short: as §2
WiDr [8] = test: Ratio between WiDr and WiDr-NTRneo was determined; assay type: functional, Homo sapiens; in short: as §2
EMT6 [9] = test: Ratio between EMT6 and EMT6-NTRpuro was determined; assay type: functional, Mus musculus; in short: as §2
EMT6 [10] = test: Inhibitory activity against EMT6 (mouse mammary carcinoma) murine cell line; assay type: functional, cell-based; in short: as §1
SK-OV-3 [11] = test: Inhibitory activity against SKOV3 (human ovarian carcinoma) cell line in human; assay type: functional, cell-based; in short: as §1

COc1cc2cc(C(=O)C3CN(CCl)c4cc(NC(=O)OCc5cnc([N+](=O)[O-])n5C)c5ccccc5c43)[nH]c2c(OC)c1OC (centres undefined)
solubility [1]: 17 µM (≈ 11 µg/mL)
IC50 (EMT6 [2]): 19.6 µM
MTD (Mus musculus): >1000 µM
IC50 (SK-OV-3 [3]): 75 µM
IC50 (V79 [4]): 24 µM
IC50 (WiDr [5]): 75 µM
Ratio (SK-OV-3 [6]): 21
Ratio (V79 [7]): 14.7
Ratio (WiDr [8]): 40
Ratio (EMT6 [9]): 62

COc1cc2cc(C(=O)C3CN(CCl)c4cc(NC(=O)OCc5ccn(C)c5[N+](=O)[O-])c5ccccc5c43)[nH]c2c(OC)c1OC (centres undefined)
solubility [1]: 18 µM (≈ 11.7 µg/mL)
IC50 (EMT6 [2]): 64 µM
IC50 (SK-OV-3 [3]): 116 µM
IC50 (V79 [4]): 62 µM
IC50 (WiDr [5]): 219 µM
Ratio (SK-OV-3 [6]): 0.5
Ratio (V79 [7]): 1.5
Ratio (WiDr [8]): 1.8
Ratio (EMT6 [9]): 1.3

COc1cc2cc(C(=O)C3CN(CCl)c4cc(NC(=O)OCc5ncc([N+](=O)[O-])n5CCO)c5ccccc5c43)[nH]c2c(OC)c1OC (centres undefined)
solubility [1]: 20 µM (≈ 13.6 µg/mL)
IC50 (EMT6 [2]): 129 µM
IC50 (SK-OV-3 [3]): 378 µM
IC50 (V79 [4]): 94 µM
IC50 (WiDr [5]): 427 µM
Ratio (SK-OV-3 [6]): 26
Ratio (V79 [7]): 1.2
Ratio (WiDr [8]): 12.4
Ratio (EMT6 [9]): 11

COc1cc2cc(C(=O)C3CN(CCl)c4cc(NC(=O)OCc5ncn(C)c5[N+](=O)[O-])c5ccccc5c43)[nH]c2c(OC)c1OC (centres undefined)
solubility [1]: 5.5 µM (≈ 3.57 µg/mL)
IC50 (EMT6 [2]): 63 µM
IC50 (SK-OV-3 [3]): 61 µM
IC50 (V79 [4]): 44 µM
IC50 (WiDr [5]): 0.024 µM
Ratio (SK-OV-3 [6]): 5.6
Ratio (V79 [7]): 1.4
Ratio (WiDr [8]): 3.4
Ratio (EMT6 [9]): 6.5

NC(=O)c1cc(N2CC2)c([N+](=O)[O-])cc1[N+](=O)[O-] [TRETAZICAR]
solubility [1]: 1600 µM (≈ 403 µg/mL)
IC50 (EMT6 [10]): 71 µM
IC50 (SK-OV-3 [11]): 174 µM
Ratio (SK-OV-3 [6]): 317
Ratio (V79 [7]): 2090
Ratio (WiDr [8]): 51
Ratio (EMT6 [9]): 930

COc1cc2cc(C(=O)C3CN(CCl)c4cc(NC(=O)OCc5ncc([N+](=O)[O-])n5C)c5ccccc5c43)[nH]c2c(OC)c1OC (centres undefined)
solubility [1]: 8 µM (≈ 5.19 µg/mL)
IC50 (EMT6 [2]): 78 µM
MTD (Mus musculus): >1000 µM
IC50 (SK-OV-3 [3]): 146 µM
IC50 (V79 [4]): 68 µM
IC50 (WiDr [5]): 230 µM
Ratio (SK-OV-3 [6]): 50
Ratio (V79 [7]): 10
Ratio (WiDr [8]): 100
Ratio (EMT6 [9]): 71

COc1cc2cc(C(=O)C3CN(CCl)c4cc(NC(=O)OCc5ccc([N+](=O)[O-])s5)c5ccccc5c43)[nH]c2c(OC)c1OC (centres undefined)
solubility [1]: 4 µM (≈ 2.6 µg/mL)
IC50 (EMT6 [2]): 0.0043 µM
IC50 (SK-OV-3 [3]): 0.0106 µM
IC50 (V79 [4]): 0.0035 µM
IC50 (WiDr [5]): 0.018 µM
Ratio (SK-OV-3 [6]): 7
Ratio (V79 [7]): 3.1
Ratio (WiDr [8]): 13.5
Ratio (EMT6 [9]): 16

COc1cc2cc(C(=O)C3CN(CCl)c4cc(NC(=O)OCc5ccc([N+](=O)[O-])o5)c5ccccc5c43)[nH]c2c(OC)c1OC (centres undefined)
solubility [1]: 11 µM (≈ 6.99 µg/mL)
IC50 (EMT6 [2]): 18 µM
IC50 (SK-OV-3 [3]): 76 µM
IC50 (V79 [4]): 20 µM
IC50 (WiDr [5]): 89 µM
Ratio (SK-OV-3 [6]): 1.2
Ratio (V79 [7]): 1.1
Ratio (WiDr [8]): 1.9
Ratio (EMT6 [9]): 1.2

COc1cc2cc(C(=O)C3CN(CCl)c4cc(NC(=O)OCc5c([N+](=O)[O-])ncn5C)c5ccccc5c43)[nH]c2c(OC)c1OC (centres undefined)
solubility [1]: 13 µM (≈ 8.44 µg/mL)
IC50 (EMT6 [2]): 73 µM
IC50 (SK-OV-3 [3]): 185 µM
IC50 (V79 [4]): 55 µM
IC50 (WiDr [5]): 201 µM
Ratio (SK-OV-3 [6]): 4.8
Ratio (V79 [7]): 1.2
Ratio (WiDr [8]): 2.8
Ratio (EMT6 [9]): 2.1

COc1cc2cc(C(=O)C3CN(CCl)c4cc(NC(=O)OCc5ccc([N+](=O)[O-])n5C)c5ccccc5c43)[nH]c2c(OC)c1OC (centres undefined)
solubility [1]: 9 µM (≈ 5.83 µg/mL)
IC50 (EMT6 [2]): 49 µM
IC50 (SK-OV-3 [3]): 265 µM
IC50 (V79 [4]): 53 µM
IC50 (WiDr [5]): 182 µM
Ratio (SK-OV-3 [6]): 1.3
Ratio (V79 [7]): 1
Ratio (WiDr [8]): 2.5
Ratio (EMT6 [9]): 1.2

COc1cc2cc(C(=O)C3CN(CCl)c4cc(NC(=O)OCc5c([N+](=O)[O-])ccn5C)c5ccccc5c43)[nH]c2c(OC)c1OC (centres undefined)
solubility [1]: 8.4 µM (≈ 5.44 µg/mL)
IC50 (EMT6 [2]): 15 µM
IC50 (SK-OV-3 [3]): 0.025 µM
IC50 (V79 [4]): 0.006 µM
IC50 (WiDr [5]): 0.028 µM
Ratio (SK-OV-3 [6]): 0.7
Ratio (V79 [7]): 0.9
Ratio (WiDr [8]): 1.4
Ratio (EMT6 [9]): 1.5

NC(=O)c1cc(N(CCBr)CCBr)c([N+](=O)[O-])cc1[N+](=O)[O-]
solubility [1]: 40 µM (≈ 17.6 µg/mL)
IC50 (EMT6 [2]): 54 µM
IC50 (SK-OV-3 [3]): 58 µM
Ratio (SK-OV-3 [6]): 211
Ratio (V79 [7]): 302
Ratio (WiDr [8]): 174
Ratio (EMT6 [9]): 1380

CCOC(=O)c1cc([N+](=O)[O-])c(COC(=O)Nc2cc3c(c4ccccc24)C(C(=O)c2cc4cc(OC)c(OC)c(OC)c4[nH]2)CN3CCl)n1C (centres undefined)
solubility [1]: 21 µM (≈ 15.1 µg/mL)
IC50 (SK-OV-3 [3]): 98 µM
IC50 (V79 [4]): 52 µM
IC50 (WiDr [5]): 223 µM
Ratio (SK-OV-3 [6]): 0.8
Ratio (V79 [7]): 1.8
Ratio (WiDr [8]): 1.3

COc1cc2cc(C(=O)C3CN(CCl)c4cc(NC(=O)OCc5cnn(C)c5[N+](=O)[O-])c5ccccc5c43)[nH]c2c(OC)c1OC (centres undefined)
solubility [1]: 8 µM (≈ 5.19 µg/mL)
IC50 (EMT6 [2]): 39 µM
IC50 (SK-OV-3 [3]): 0.032 µM
IC50 (V79 [4]): 41 µM
IC50 (WiDr [5]): 0.0113 µM
Ratio (SK-OV-3 [6]): 30.3
Ratio (V79 [7]): 37
Ratio (WiDr [8]): 13.5
Ratio (EMT6 [9]): 87

COc1cc2cc(C(=O)N3CC(CCl)c4c3cc(N)c3ccccc43)[nH]c2c(OC)c1OC (centres undefined)
solubility [1]: 197 µM (≈ 91.8 µg/mL)
IC50 (EMT6 [2]): 0.00037 µM
IC50 (SK-OV-3 [3]): 0.0011 µM
IC50 (V79 [4]): 0.00033 µM
IC50 (WiDr [5]): 0.0016 µM
Ratio (SK-OV-3 [6]): 0.55
Ratio (V79 [7]): 0.9
Ratio (WiDr [8]): 0.9
Ratio (EMT6 [9]): 2

CCOC(=O)c1cc(COC(=O)Nc2cc3c(c4ccccc24)C(C(=O)c2cc4cc(OC)c(OC)c(OC)c4[nH]2)CN3CCl)c([N+](=O)[O-])n1C (centres undefined)
IC50 (EMT6 [2]): 28 µM
IC50 (SK-OV-3 [3]): 97 µM
IC50 (V79 [4]): 24 µM
IC50 (WiDr [5]): 94 µM
Ratio (SK-OV-3 [6]): 9.6
Ratio (V79 [7]): 2
Ratio (WiDr [8]): 13
Ratio (EMT6 [9]): 12
